Screening results: PubChem, several laboratories
This is a sample that favours compounds with a hit; in the whole collection about 9.4% have one here.
T cruzi inh: T. cruzi replication inhibition | inhibition, % (concentration not given with the values) | T. cruzi beta-gal in NIH3T3, luminescence, 90 h | 300,000 compounds, 1.4% hits;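 active = mean inhibition across valid replicates above about 55%, limit read from the data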;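 note: signal also drops with host cell toxicity which is not excluded here; higher percent means less beta-gal luminescence so fewer parasites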
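System: mouse NIH/3T3 fibroblasts infected with β-gal-expressing T. cruzi Tulahuen C4 / Input: NIH/3T3 cells, 5,000 per well / Buffer or medium: Low-serum DMEM with 2% FBS / Probe or stimulus: 5000 reporter trypomastigotes per well / Schedule: ≥90 h infection period, 3 h prior cell attachment / Measured by: GalScreen luminescence, 60 min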
CSC inhib: blocks cancer stem cells; cancer stem cell-like cells viability, luminescence; inhibition, % at 7.5 µM; 300,000 compounds, 1.1% hits; AID 2717; in the data active = inhibition above about 75%; tested in HMLE shEcad cells
Mdm2 MdmX PPI: disrupts the human Mdm2-MdmX interaction; O15151+Q00987; SaOS-2 split-luciferase Mdm2/MdmX complementation, luminescence; AID 485346; 330,000 compounds, 3% hits; inhibition, % at 8 µM;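 active = inhibition of at least 50% at 8 µM in the primary screen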
SKKanGAS inh: blocks kanamycin growth of S. pyogenes SKKanGAS strain; BacTiter-Glo, 6 h; inhibition, % at 7.5 µM; 300,000 compounds, 1.3% hits;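 active = mean replicate score, as percent of positive control median, at least 50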;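 note: strain carries kanamycin resistance gene driven by streptokinase promoter and grows in 40 µg/ml kanamycin; loss of luminescence reflects streptokinase promoter inhibition or plain growth inhibition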
Lmaj promast: Leishmania major promastigote growth inhibition; inhibition, % at 10 µM; 200,000 compounds, 9% hits; Leishmania major promastigotes, resazurin fluorescence viability; in the data active = inhibition above about 50%;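 note: promastigotes grown with compound for 44 hours at 28 °C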
Beta apoptosis: beta cell apoptosis inhibition; AID 435005; INS-1E cytokine-induced death, ATP luminescence, 48 h; percent of positive-control rescue, neutral wells zero; protection from apoptosis, % (test concentration not listed); 300,000 compounds, 0.8% hits;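 active = Every replicate reaches about 75%, or at least half do and their mean reaches it too, limit read from the data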;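 note: higher means more ATP so stronger rescue from cytokine killing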
Mdm2-MdmX conf: human Mdm2/MdmX binding inhibition, confirmed; shares compounds with Mdm2 MdmX PPI; luminescent assay; inhibition, % at 8 µM; 10,000 compounds, 55% hits; in the data active = inhibition above about 40%
FLuc counter: counter-screen for Mdm2/MdmX inhibitors: full-length luciferase; SaOS-2 full-length luciferase counterscreen, luminescence; shares compounds with Mdm2 MdmX PPI; inhibition, % at 8 µM; 6,200 compounds, 77% hits;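 active = mean inhibition at 8 µM reaching about 37%, which flags the compound as non-specific, limit read from the data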;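 note: p53-null SaOS-2 cells with luciferase driven by a doxycycline-inducible promoter; compound on cells about two nights before reading with doxycycline added after day one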
A number is an active result; – = inactive; ? = inconclusive; · = no result given.

SMILES	T cruzi inh	CSC inhib	Mdm2 MdmX PPI	SKKanGAS inh	Lmaj promast	Beta apoptosis	Mdm2-MdmX conf	FLuc counter
CCOC(=O)c1c(NC(C)=O)sc2c(OCC(O)CN(CC)CC)c(Br)ccc12 (stereo not given)	–	–	85	–	100	–	–	·
Cc1ccc(Cn2c(=N)n(CC(O)COc3ccccc3)c3ccccc32)cc1 (stereo not given)	59	–	69	–	101	–	76	62
O=[N+]([O-])c1cc(S(=O)(=O)Nc2cccc(Cl)c2)ccc1N/N=C/c1ccc(N2CCOCC2)cc1	–	–	84	–	·	–	–	·
Cc1cc(C)c(NC(=O)COc2cccnc2[N+](=O)[O-])c(C)c1	·	·	–	·	·	–	·	·
OC1(c2ccc(Cl)c(Cl)c2)C[n+]2ccccc2N1Cc1ccccc1 (stereo not given)	–	–	–	–	·	–	·	·
CC1=NN(c2nc(-c3ccc(C)cc3)cs2)C(=O)C1N=Nc1ccc2ccccc2c1 (stereo not given)	–	–	–	–	–	–	·	·
CN(C)S(=O)(=O)c1ccc(C(=O)Nc2nc(-c3cccs3)cs2)cc1	–	–	–	–	–	–	·	·
CCn1c2ccccc2c2cc(CN3CCN(C(=O)c4ccco4)CC3)ccc21	–	–	–	–	–	–	·	·
Cc1ccc(/C=C2\SC(=S)N(CCC(=O)N3CCOCC3)C2=O)cc1	–	–	57	–	·	–	–	·
Cc1cc(O)c(-c2cc(C(=O)Nc3ccc(S(=O)(=O)N4CCOCC4)cc3)[nH]n2)cc1C	–	–	–	–	–	–	·	·
CCCCCCCNC(=O)C1(CC2CC(c3cccc(Br)c3)=NO2)CCNCC1 (stereo not given)	–	159	100	–	·	·	85	60
CNC(=O)c1c(O)c2cccc3c2n(c1=O)CC3	–	–	75	–	–	–	54	–
CCOC(=O)C1(Cc2ccccc2C(F)(F)F)CCN(C(C)COC)CC1 (stereo not given)	–	–	–	–	–	–	·	·
O=C1C2C(c3ccccc3)CC=CC2[C@H](c2ccc3ccccc3c2)N1Cc1ccccc1 (stereo not given in full)	–	–	57	–	·	–	–	·
Cc1nc2scc(C)n2c(=O)c1S(=O)(=O)Nc1ccc(N2CCOCC2)cc1	–	–	–	–	·	–	·	·
COc1ccc(NC(=O)CC2C(=O)N(c3ccc(OC)cc3)C(=O)N2Cc2ccc(OC)c(OC)c2)cc1 (stereo not given)	–	–	–	–	–	–	·	·
N/C(Cc1ccc([N+](=O)[O-])cc1)=N\OC(=O)c1ccc(Br)cc1	–	–	–	–	–	–	·	·
CCCCCCc1cc2cc(/C(N)=N/NC(=O)c3ccncc3)c(=O)oc2cc1O	·	–	65	·	·	–	–	·
COc1cccc(/C=N/NC(=O)C[n+]2ccccc2)c1O	–	–	–	–	–	–	·	·
CC(C)C[C@H](NC(=O)c1[nH]cnc1C(=O)N[C@@H](Cc1ccccc1)C(=O)OC(C)(C)C)C(=O)OC(C)(C)C	–	–	79.5	82.8	·	–	–	·
CCOC(=O)c1ccccc1NC(=O)Cn1c(-c2nonc2N)nc2ccccc21	–	–	61	–	–	–	55	77
CCCNC(=O)c1ccc2snnc2c1	–	–	–	–	–	–	·	·
CCCCCCCCCCn1c2c(c(=N)c3c1CCC3)CCC2	68	91	98	?	100	118	95	–
COc1cccc(NC(=O)COC(=O)c2c3c(nc4ccccc24)CCC(C)C3)c1 (stereo not given)	73	–	79	–	54	–	64	64
Cc1cc(NC(=O)c2cccc(C)c2[N+](=O)[O-])no1	–	·	–	–	·	·	·	·
COc1ccc(-c2csc(NC(=O)c3ccc(OCC(=O)N4CCOCC4)c(OC)c3)n2)cc1OC	–	–	57.8	–	70.7	–	–	·
N#CC1(NC(=O)COC(=O)c2cccc(-n3cnnn3)c2)CCCCC1	–	–	–	–	·	–	·	·
O=C(Nc1ccccc1C(=O)Nc1nnc(C(F)(F)F)s1)c1ccccc1	59	195	97	97	·	–	97	–
COc1ccc(NC(=O)NCCN2CCc3ccccc3C2)cc1	–	–	–	–	–	–	·	·
COc1ccc(OC)c(S(=O)(=O)Nc2cc(C)on2)c1	–	–	–	–	·	–	·	·
